# Screening results: PubChem, Broad Institute
# Pf Dd2 growth: inhibitors of Plasmodium falciparum Dd2 growth; P. falciparum Dd2 growth, SYBR Green, 72 h; hits give low values; actives 2.3% (n = 94,000); activity change, % at 10 µM; AID 1159554; in the data active = activity change below about -80%; inconclusive = no clear call, values can overlap the other calls
# T cruzi growth-1: T. cruzi proliferation inhibition; actives 5.9% (n = 77,000); inhibition, % at 8.34 µM; T. cruzi beta-gal in NIH3T3, GalScreen luminescence, 90 h;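 active = mean inhibition above about 93%, with at least 55% of replicates each passing it, limit read from the data, passing the limit was not always enough; inconclusive = only one of those two conditions holds; inactive = neither condition holds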
# GASC1 inh: blocks human GASC-1 (KDM4C) demethylase activity; AID 720574; actives 0.15% (n = 96,000); Q9H3R0; inhibition, % at 12.5 µM; GST-KDM4C 2-372, H3K9me3 peptide, LANCE TR-FRET;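 active = mean replicate inhibition above about 25%, with at least 55% of replicates also reaching it, limit read from the data, passing the limit was not always enough; inconclusive = only one of those two conditions met; inactive = neither condition met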
# Target sequence (Q9H3R0 2-372 limits assumed): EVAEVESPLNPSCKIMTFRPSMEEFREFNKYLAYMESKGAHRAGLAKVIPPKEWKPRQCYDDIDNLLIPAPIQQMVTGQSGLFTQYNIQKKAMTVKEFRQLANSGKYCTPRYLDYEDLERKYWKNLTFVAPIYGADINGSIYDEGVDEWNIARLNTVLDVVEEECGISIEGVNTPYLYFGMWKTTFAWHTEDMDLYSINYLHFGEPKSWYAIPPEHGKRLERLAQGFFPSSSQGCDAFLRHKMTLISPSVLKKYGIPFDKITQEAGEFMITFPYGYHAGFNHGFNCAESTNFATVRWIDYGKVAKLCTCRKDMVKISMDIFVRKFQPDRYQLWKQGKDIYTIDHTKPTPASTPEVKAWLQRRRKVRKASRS
#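 material = GST-tagged GASC-1 (JMJD2C) catalytic fragment, aa 2-372 | amount = enzyme final amount 10 nM | medium = HEPES buffer, pH 7.5, plus ascorbate | also added = H3K9me3 peptide substrate, Fe(II), 2-oxoglutarate | dosing = single dose | times = 30 min demethylation and 1 h detection at room temperature | detection = LANCE TR-FRET | read-out basis = Fall in 671/618 emission ratio as inhibition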
# IDH1 mut inh: inhibitors of human IDH1 R132H; O75874; IDH1 R132H reductase, diaphorase/resazurin fluorescence, 60 min; inhibition, % at 10 µM; actives 0.18% (n = 70,000); AID 624101; in the data active = inhibition above about 34%; inconclusive = no clear call, values can overlap the other calls; inactive = below about 11%;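 also: 0% = DMSO and 100% = no enzyme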
# T cruzi growth-2: Trypanosoma cruzi proliferation inhibition; actives 72% (n = 5,600); AID 651739; shares compounds with T cruzi growth-1; T. cruzi beta-gal in NIH3T3, GalScreen luminescence, 90 h; inhibition, % at 8.35 µM;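 active = mean replicate inhibition above about 95% and at least 55% of replicates individually reaching it, limit read from the data; inconclusive = only one of the two criteria is met; inactive = neither criterion is met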
# T cruzi growth-3: inhibitors of T. cruzi proliferation; shares compounds with T cruzi growth-1; actives 21% (n = 5,600); T. cruzi beta-gal in NIH3T3, GalScreen luminescence, 90 h; AID 651740; inhibition, % at 2.09 µM;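 active = mean inhibition above about 95%, with at least 55% of replicates also reaching it, limit read from the data; inconclusive = meets just one of the two conditions; inactive = meets neither condition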;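 also: plate controls were neutral control median for no effect and positive control median for full effect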
# NIH3T3 tox: kills mouse NIH/3T3 fibroblasts | NIH/3T3 viability, CellTiter-Glo ATP luminescence, 90 h | actives 14% (n = 5,600) | AID 651742 | shares compounds with T cruzi growth-1 | cytotoxicity (signal decrease), % at 8.35 µM;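 active = mean signal decrease across replicates above about 35% based on untreated-well scatter, with enough replicates individually passing, limit read from the data; inconclusive = no rule stated though some were filed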;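 also: 0% = median of neutral control wells and 100% = median of positive control wells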
# 3T3 cytotox 2: cytotoxicity in mouse NIH/3T3 fibroblasts; shares compounds with T cruzi growth-1; actives 56% (n = 5,600); inhibition, % at 24.9 µM; NIH/3T3 viability, CellTiter-Glo ATP luminescence, 90 h;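 active = mean loss of cell viability signal at or above a set limit, and enough replicates individually reaching it; inconclusive = meets only the mean limit or only the replicate share; inactive = meets neither condition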;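 also: 0% = median of neutral control wells and 100% = median of positive control wells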
# * marks the source's active call; other numbers are inactive results; u = inconclusive; x = no result shown. The list is not random: actives were taken first. Their share in the collection is about 5.9%.
SMILES,Pf Dd2 growth,T cruzi growth-1,GASC1 inh,IDH1 mut inh,T cruzi growth-2,T cruzi growth-3,NIH3T3 tox,3T3 cytotox 2
OC[C@H]1[C@H](c2ccc(/C=C/c3ccccc3)cc2)[C@@H]2CN(Cc3cccnc3)CCCCN12,-70.8,103.5*,-0.9,x,107.7*,65.4,0.0,104.1*
C[C@@H]1CN([C@@H](C)CO)C(=O)c2cccc(NS(=O)(=O)c3ccc(F)cc3)c2O[C@H]1CN(C)Cc1ccc(C(=O)Nc2ccccc2N)cc1,-67.6,x,-1.5,2.8,x,x,x,x
N#C[C@@H]1N[C@@H](CO)[C@H]1c1ccc(C#CC2CCCC2)cc1,16.4,u,0.8,x,70.7,8.0,-25.9,-0.6
C[C@@H]1CN([C@@H](C)CO)C(=O)c2cc(C3=CCCCC3)cnc2O[C@H]1CN(C)C(=O)c1cccc(F)c1,-5.6,57.2,3.3,-0.9,x,x,x,x
C[C@H](CO)N1C[C@H](C)[C@@H](CN(C)C(=O)Nc2ccc(F)cc2)OCCCC[C@H](C)Oc2ccc(NC(=O)Nc3ccccc3)cc2C1=O,15.7,113.6*,-0.7,-3.3,110.1*,30.5,-1.3,-14.5
Cc1ccc(S(=O)(=O)N(C)C[C@H]2OCCCC[C@@H](C)Oc3ccc(NS(=O)(=O)c4ccc(Cl)cc4)cc3C(=O)N([C@H](C)CO)C[C@H]2C)cc1,-80.3*,108.3*,0.3,x,98.3*,109.2*,-20.2,-8.8
COc1ccc(CN(C)C[C@H]2OCCCC[C@@H](C)Oc3ccc(NC(=O)Nc4ccc5c(c4)OCO5)cc3C(=O)N([C@H](C)CO)C[C@H]2C)cc1,-70.9,106.4*,-0.2,x,106.3*,82.7,0.5,63.7*
O=S(=O)(c1ccc(F)cc1)N1CCCCN2[C@H](CO)[C@H](c3ccc(-c4ccccc4F)cc3)[C@@H]2C1,18.0,110.6*,x,x,104.3*,74.5,24.1,93.6*
C[C@@H]1CN([C@@H](C)CO)C(=O)Cc2cc(NC(=O)Nc3cccc4ccccc34)ccc2O[C@@H]1CN(C)Cc1ccc2c(c1)OCO2,-0.2,102.8*,-1.3,1.1,109.1*,-13.8,15.4,52.1*
Cc1ccc(S(=O)(=O)Nc2ccc3c(c2)C(=O)N([C@@H](C)CO)C[C@@H](C)[C@@H](CN(C)S(=O)(=O)c2ccc(Cl)cc2)OCCCC[C@H](C)O3)cc1,-86.4*,132.5*,-0.1,-0.1,107.3*,108.9*,-35.9,2.1
COC(=O)c1ccccc1NC(=O)c1ccc(Cl)c(S(=O)(=O)Nc2ccc(C)cc2C)c1,x,x,x,0.9,x,x,x,x
C[C@H](CO)N1C[C@H](C)[C@@H](CN(C)C(=O)Nc2ccc(C(F)(F)F)cc2)OCCCC[C@H](C)Oc2ccc(NS(=O)(=O)c3ccccc3)cc2C1=O,-28.6,u,0.1,x,114.0*,71.1,21.2,13.8
COc1ccc(S(=O)(=O)Nc2ccc3c(c2)C(=O)N([C@@H](C)CO)C[C@@H](C)[C@@H](CN(C)S(=O)(=O)c2ccc(F)cc2)OCCCC[C@H](C)O3)cc1,-62.6,44.5,-1.4,x,x,x,x,x
Cc1ccccc1-c1ccc([C@H]2[C@@H](CO)N3CCCCN(C(=O)Nc4ccccc4)C[C@@H]23)cc1,14.3,-6.3,-3.8,x,x,x,x,x
COc1cc(/C(C)=C/C(C)CCCC(=O)O)oc(=O)c1C (stereo not given),x,x,x,0.2,x,x,x,x
COC1=CC(=O)O[C@@H](CCc2ccccc2)[C@@H]1O,x,x,x,0.1,x,x,x,x
C[C@H](CO)N1C[C@H](C)[C@H](CN(C)C(=O)Nc2ccc(F)cc2)OCCCC[C@H](C)Oc2ccc(NC(=O)Nc3ccc(C(F)(F)F)cc3)cc2C1=O,9.6,97.9*,0.1,0.7,90.9,108.9*,18.8,18.4
O=S(=O)(c1ccc(F)cc1)N1C[C@H]2[C@@H](c3ccccc31)[C@H](CO)N2Cc1ccccc1Cl,-69.2,107.7*,-5.3,x,101.8*,94.0,25.5,38.2*
C[C@@H]1CCCCO[C@@H](CN(C)S(=O)(=O)c2ccc(F)cc2)[C@@H](C)CN([C@H](C)CO)C(=O)c2cc(NC(=O)Nc3ccc(F)cc3)ccc2O1,-46.3,-9.4,0.2,1.8,x,x,x,x
COCCN(C[C@@H]1N[C@@H](CO)[C@@H]1c1ccc(-c2cccc(F)c2)cc1)C(C)=O,1.7,104.6*,1.8,x,101.5*,38.8,-22.0,13.8
CC(=O)Oc1ccc(C(=O)NCc2nc(-c3ccccc3)no2)cc1,x,x,x,-0.5,x,x,x,x
Cc1ccc(-c2ccc3c(c2)O[C@@H](CN(C)Cc2ccncc2)[C@@H](C)CN([C@H](C)CO)S3(=O)=O)cc1,-62.0,122.9*,-2.5,-7.2,96.9*,101.1*,25.8,94.3*
C[C@@H]1CN([C@@H](C)CO)C(=O)c2cc(NS(=O)(=O)c3cccs3)ccc2O[C@@H]1CN(C)CC1CC1,8.3,99.1*,-0.7,2.4,77.0,31.9,16.7,9.6
CCc1ccc(-n2c(SCC(=O)Nc3ccc(F)cc3)nnc2-c2ccncc2)cc1,x,x,x,0.1,x,x,x,x
CC(C)CC#Cc1ccc2c(c1)O[C@@H](CN(C)C(=O)Cc1ccccc1)[C@@H](C)CN([C@H](C)CO)S2(=O)=O,-48.5,127.0*,-2.4,0.3,98.2*,112.5*,30.3,103.3*
SMILES,Pf Dd2 growth,T cruzi growth-1,GASC1 inh,IDH1 mut inh,T cruzi growth-2,T cruzi growth-3,NIH3T3 tox,3T3 cytotox 2
O=C(COc1ccccc1[N+](=O)[O-])Nc1ccc2oc(-c3ccc(Cl)cc3Cl)nc2c1,x,x,x,-0.5,x,x,x,x
COc1cc(CCC(=O)O)cc(OC)c1OC,x,x,x,-0.4,x,x,x,x
C[C@@H]1CN([C@H](C)CO)S(=O)(=O)c2ccc(C#CC3CCCC3)cc2O[C@H]1CN(C)C(=O)c1cccc(F)c1,-85.3*,122.5*,-0.9,x,100.6*,89.6,4.9,102.7*
CO[C@H](CN(C)C(=O)C1CCOCC1)[C@@H](C)CN(C(=O)Nc1ccc(C(F)(F)F)cc1)[C@H](C)CO,-10.8,72.0,x,0.2,x,x,x,x
OC[C@H]1Nc2ccc(-c3ccccc3)cc2[C@H]2[C@@H]1CCN2Cc1ccc(F)cc1,-76.4,103.5*,0.9,x,98.8*,113.1*,25.9,104.6*
C[C@@H]1CN([C@H](C)CO)C(=O)c2cc(C#Cc3ccccc3F)cnc2O[C@H]1CN(C)S(=O)(=O)c1ccccc1,-37.7,125.8*,-1.4,-0.1,108.5*,86.6,u,34.5*
COc1ccc(NC(=O)N(C)C[C@H]2Oc3cc(-c4ccncc4)ccc3S(=O)(=O)N([C@H](C)CO)C[C@@H]2C)cc1,-16.9,62.6,5.3,0.9,x,x,x,x
CCC(=O)Nc1ccc2c(c1)OC[C@H](C)N(C(=O)c1ccc(F)cc1)C[C@@H](C)[C@@H](OC)CN(C)C2=O,4.4,104.5*,1.7,0.1,-11.5,0.6,-5.1,-1.5
C[C@H]1CN([C@@H](C)CO)C(=O)Cc2cc(N(C)C)ccc2O[C@@H]1CN(C)Cc1ccc(Oc2ccccc2)cc1,-10.0,115.2*,0.3,2.6,104.5*,47.7,-10.5,77.4*
